14 compounds from ChEMBL document CHEMBL4251599, “Synthesis and biological evaluation of coumarin derivatives containing imidazole skeleton as potential antibacterial agents” (Eur J Med Chem, 2018) can be followed below.

For assay [1], the system named is Flavobacterium columnare. Kind of assay: Antibacterial activity against Flavobacterium columnare FC-G1 after 24 hrs by two fold serial dilution method. Format: functional. Conditions: FC-G1, 24 h. The gist of the method:
(§1)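 Broth two-fold serial dilution per CLSI, in nutrient broth. Inoculum from 24 h cultures at 28 ± 1 °C, adjusted in saline to 1×10^7-2×10^7 cfu/mL, then diluted to 1×10^5-2×10^5 cfu/mL. Test range 256 down to 0.50 µM and lower. Tubes held 24 h at 28 ± 1 °C. MIC read visually. Enrofloxacin and norfloxacin served as standards.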

In assay [2] the test system is Streptococcus agalactiae. Kind of assay: Antibacterial activity against Streptococcus agalactiae WB1445 after 24 hrs by two fold serial dilution method. The class given is functional. The settings on record: WB1445, 24 h. The method, boiled down: as §1
Assay [3] deals with Flavobacterium columnare. Kind of assay: Bactericidal activity against Flavobacterium columnare FC-G1 incubated for 24 hrs followed by re-plating on nutrient agar and measured after overnight incubation by two fold serial dilution method. The settings on record: FC-G1, 24 h. The class given is functional. The gist of the method: (§2)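 After the MIC read, 100 µl from every tube without visible growth was spread on nutrient agar lacking compound. Plates were incubated overnight at 28 ± 1 °C. MBC was taken as the lowest concentration killing >99.9% of the initial population, seen as no growth on agar.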

In assay [4] the test system is Streptococcus agalactiae. As to the kind of experiment: Bactericidal activity against Streptococcus agalactiae WB1445 incubated for 24 hrs followed by re-plating on nutrient agar and measured after overnight incubation by two fold serial dilution method. Format: functional. Conditions: WB1445, 24 h. The gist of the method: as §2
The nature of assay [5]: Inhibition of Escherichia coli ATCC 35150 FabI in presence of t-O-NAC and NADH up to 1 min by spectrophotometric analysis. The method, boiled down: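 Recombinant His-tagged FabI, expressed in E. coli BL21(DE3) and purified on Ni-NTA, was used at 20 µL of 100 µg/mL stock in 0.1 M PBS-DTT. Compounds were tested at 128-1 µM with 10 µL of 4 mM t-O-NAC, and 20 µL of 2 mM NADH started the reaction. NADH oxidation was followed at 340 nm for 1 min. IC50 came from dose-response plots.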

The target of assay [6] is T1, Enoyl-(Acyl-carrier-protein) reductase II (Streptococcus agalactiae serotype V (strain ATCC BAA-611 / 2603 V/R), UniProt Q8E1K8).
T1 sequence (Q8E1K8 whole entry): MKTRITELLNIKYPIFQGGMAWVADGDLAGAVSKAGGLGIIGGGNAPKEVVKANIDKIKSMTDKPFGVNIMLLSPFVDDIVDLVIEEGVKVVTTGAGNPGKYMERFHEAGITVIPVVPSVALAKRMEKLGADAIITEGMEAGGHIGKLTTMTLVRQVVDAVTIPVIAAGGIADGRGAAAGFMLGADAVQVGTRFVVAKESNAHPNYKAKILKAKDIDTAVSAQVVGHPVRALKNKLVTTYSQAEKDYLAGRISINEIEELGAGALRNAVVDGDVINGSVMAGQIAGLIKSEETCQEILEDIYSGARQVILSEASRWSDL
Kind of assay: Inhibition of Streptococcus agalactiae WB1445 FabK in presence of t-O-NAC and NADH up to 1 min by spectrophotometric analysis. The method, boiled down: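 Recombinant His-tagged FabK (20 µL of 150 µg/mL stock) was assayed in 100 µL of 0.1 M ADA-DTT, pH 6.5, against compounds at 128-1 µM, with 10 µL of 4 mM t-O-NAC. Addition of 20 µL of 2 mM NADH started the reaction. Absorbance at 340 nm was read for 1 min. IC50 was estimated from dose-response curves.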

In assay [7] the test system is Escherichia coli. Kind of assay: Antibacterial activity against Escherichia coli ATCC 35150 after 24 hrs by two fold serial dilution method. Format: functional. Conditions: ATCC 35150, 24 h. The method, boiled down: as §1
Assay [8] relates to Staphylococcus aureus. Kind of assay: Antibacterial activity against Staphylococcus aureus ATCC 29213 after 24 hrs by two fold serial dilution method. Format: functional. Conditions: ATCC 29213, 24 h. The gist of the method: as §1
Assay [9] concerns Escherichia coli. Kind of assay: Bactericidal activity against Escherichia coli ATCC 35150 incubated for 24 hrs followed by re-plating on nutrient agar and measured after overnight incubation by two fold serial dilution method. Conditions: ATCC 35150, 24 h. The class given is functional. The method, boiled down: as §2
Assay [10] has as its system Staphylococcus aureus. As to the kind of experiment: Bactericidal activity against Staphylococcus aureus ATCC 29213 incubated for 24 hrs followed by re-plating on nutrient agar and measured after overnight incubation by two fold serial dilution method. The class given is functional. Conditions: ATCC 29213, 24 h. The gist of the method:
as §2

Converted amounts (≈) assume the structure as drawn. Some results are limits rather than exact numbers.

Take `O=c1ccc2ccc(OCCCCCCCCn3cncn3)cc2o1`: the MIC in assay [1] is 64 µM (≈ 21.9 µg/mL); in assay [2], 32 µM (≈ 10.9 µg/mL). Moreover, the MBC in assay [3] stood at 128 µM (≈ 43.7 µg/mL); in assay [4], 64 µM (≈ 21.9 µg/mL). Also, the IC50 in assay [5] was determined as 79.5 µM; in assay [6] it was 7.68 µM.
For `Cc1cc(=O)oc2cc(OCCCCCCCCn3cnc4ccccc43)ccc12`, the MIC was 16 µM (≈ 6.47 µg/mL) in assay [1], over 256 µM in [7], 32 µM (≈ 12.9 µg/mL) in assay [2] and 32 µM (≈ 12.9 µg/mL) in assay [8]. In addition, the minimal bactericidal concentration (MBC) in assay [3] is 64 µM (≈ 25.9 µg/mL); in assay [9], over 256 µM; in assay [4] it was 64 µM (≈ 25.9 µg/mL); in assay [10], 256 µM (≈ 104 µg/mL).
On to `Cc1cn(CCCCCCCCOc2ccc3ccc(=O)oc3c2)cn1`, for which the MIC in assay [1] was 4 µM (≈ 1.42 µg/mL); in [7], over 256 µM; in [2] it was 4 µM (≈ 1.42 µg/mL); in assay [8], 8 µM (≈ 2.84 µg/mL). Further, the MBC in assay [3] was 8 µM (≈ 2.84 µg/mL); in assay [9], over 256 µM; in [4], 16 µM (≈ 5.67 µg/mL); in [10], 64 µM (≈ 22.7 µg/mL). In addition, the values for the IC50 in [5] and in [6] were 117 µM and 1.75 µM, respectively.
For `Cc1nccn1CCCCCCCCCCOc1ccc2ccc(=O)oc2c1`, the MIC in [1] was 8 µM (≈ 3.06 µg/mL); in assay [7], over 256 µM; in assay [2], 8 µM (≈ 3.06 µg/mL); in [8], 64 µM (≈ 24.5 µg/mL). Also, the minimum bactericidal concentration (MBC) in assay [3] is 16 µM (≈ 6.12 µg/mL); in assay [9] it was over 256 µM; in [4] it was 16 µM (≈ 6.12 µg/mL); in [10] it was 128 µM (≈ 49 µg/mL). In addition, the IC50 was determined as 108 µM in assay [5] and 4.21 µM in assay [6].
Consider `Cc1nccn1CCCCCCOc1ccc2ccc(=O)oc2c1`, for which the MIC in [1] was determined as 16 µM (≈ 5.22 µg/mL); in assay [7], 8 µM (≈ 2.61 µg/mL); in assay [2] it was 128 µM (≈ 41.8 µg/mL); in assay [8], 64 µM (≈ 20.9 µg/mL). Also, the MBC in assay [3] was determined as 32 µM (≈ 10.4 µg/mL); in [9] it was 64 µM (≈ 20.9 µg/mL); in assay [4] it was 256 µM (≈ 83.6 µg/mL); in assay [10], 256 µM (≈ 83.6 µg/mL). Moreover, the figures for the IC50 in assay [5] and in assay [6] were 1.2 µM and 3.44 µM, respectively.
As to `O=c1ccc2ccc(OCCCCCCCCCCn3ccnc3)cc2o1`, the MIC in [1] was 16 µM (≈ 5.9 µg/mL); in assay [7] it was over 256 µM; in assay [2] it was 8 µM (≈ 2.95 µg/mL); in assay [8] it was 64 µM (≈ 23.6 µg/mL). The MBC is 16 µM (≈ 5.9 µg/mL) in [3], over 256 µM in [9], 16 µM (≈ 5.9 µg/mL) in [4] and 128 µM (≈ 47.2 µg/mL) in assay [10]. Further, the IC50 is over 256 µM in assay [5] and 5.03 µM in assay [6].
For `Cc1cc(=O)oc2cc(OCCCCCCCCn3cncn3)ccc12`, the MIC in assay [1] was 16 µM (≈ 5.69 µg/mL); in [7], over 256 µM; in [2], 32 µM (≈ 11.4 µg/mL); in assay [8], 32 µM (≈ 11.4 µg/mL). The MBC in assay [3] was 64 µM (≈ 22.7 µg/mL); in assay [9], over 256 µM; in assay [4], 64 µM (≈ 22.7 µg/mL); in assay [10] it was 256 µM (≈ 91 µg/mL).
As to `Cc1cn(CCCCCCCCCCOc2ccc3ccc(=O)oc3c2)cn1`, the minimal inhibitory concentration (MIC) was 16 µM (≈ 6.12 µg/mL) in [1], over 256 µM in [7], 8 µM (≈ 3.06 µg/mL) in [2] and 32 µM (≈ 12.2 µg/mL) in assay [8]. Besides, the MBC in [3] was 16 µM (≈ 6.12 µg/mL); in [9], over 256 µM; in assay [4], 16 µM (≈ 6.12 µg/mL); in assay [10] it was 128 µM (≈ 49 µg/mL). Further, the IC50 in assay [5] came to 115 µM; in assay [6], 4.37 µM.
For `Cc1nccn1CCCCCCCCOc1ccc2ccc(=O)oc2c1`, the MIC was 2 µM (≈ 0.709 µg/mL) in [1], over 256 µM in [7], 4 µM (≈ 1.42 µg/mL) in assay [2] and 16 µM (≈ 5.67 µg/mL) in assay [8]. The MBC is 8 µM (≈ 2.84 µg/mL) in assay [3], over 256 µM in assay [9], 16 µM (≈ 5.67 µg/mL) in [4] and 128 µM (≈ 45.4 µg/mL) in assay [10]. The IC50 in assay [5] worked out at 112 µM; in assay [6] it was 1.13 µM.
For the compound `O=c1ccc2ccc(OCCCCCCCCn3ccnc3)cc2o1`, the MIC in assay [1] is 4 µM (≈ 1.36 µg/mL); in assay [7] it was over 256 µM; in assay [2], 8 µM (≈ 2.72 µg/mL); in [8] it was 16 µM (≈ 5.45 µg/mL). The MBC was 8 µM (≈ 2.72 µg/mL) in assay [3], over 256 µM in assay [9], 16 µM (≈ 5.45 µg/mL) in [4] and 128 µM (≈ 43.6 µg/mL) in assay [10]. Besides, the IC50 in [5] is 158 µM; in assay [6], 2.74 µM.
On to `Cc1nccn1CCCCOc1ccc2ccc(=O)oc2c1`, for which the MIC is over 256 µM in assay [1], 64 µM (≈ 19.1 µg/mL) in [7], over 256 µM in assay [2] and 256 µM (≈ 76.4 µg/mL) in assay [8]. Also, the MBC in assay [3] was over 256 µM; in [9], 256 µM (≈ 76.4 µg/mL); in [4] it was over 256 µM; in assay [10], 256 µM (≈ 76.4 µg/mL). Also, the IC50 was 4.46 µM in assay [5] and over 256 µM in [6].
Regarding `Cc1cn(CCCCCCOc2ccc3ccc(=O)oc3c2)cn1`, the MIC was found to be 32 µM (≈ 10.4 µg/mL) in [1], 16 µM (≈ 5.22 µg/mL) in [7], 128 µM (≈ 41.8 µg/mL) in [2] and 32 µM (≈ 10.4 µg/mL) in [8]. Besides, the MBC in [3] is 128 µM (≈ 41.8 µg/mL); in assay [9], 64 µM (≈ 20.9 µg/mL); in assay [4] it was 256 µM (≈ 83.6 µg/mL); in assay [10] it was 128 µM (≈ 41.8 µg/mL). Also, the IC50 in assay [5] is 1.35 µM; in [6], 3.59 µM.
For the compound `CCN1CCN(c2cc3c(cc2F)c(=O)c(C(=O)O)cn3C2CC2)CC1` [ENROFLOXACIN], the MIC in [1] stood at 2 µM (≈ 0.719 µg/mL); in assay [7], 1 µM (≈ 0.359 µg/mL); in [2] it was 8 µM (≈ 2.88 µg/mL); in assay [8], 2 µM (≈ 0.719 µg/mL). Besides, the MBC in assay [3] turned out to be 2 µM (≈ 0.719 µg/mL); in assay [9] it was 2 µM (≈ 0.719 µg/mL); in assay [4], 16 µM (≈ 5.75 µg/mL); in assay [10], 4 µM (≈ 1.44 µg/mL).
`CCn1cc(C(=O)O)c(=O)c2cc(F)c(N3CCNCC3)cc21` [NORFLOXACIN]: the MIC stood at 32 µM (≈ 10.2 µg/mL) in assay [1], 1 µM (≈ 0.319 µg/mL) in [7], 64 µM (≈ 20.4 µg/mL) in assay [2] and 32 µM (≈ 10.2 µg/mL) in assay [8]. Also, the MBC amounted to 128 µM (≈ 40.9 µg/mL) in assay [3], 2 µM (≈ 0.639 µg/mL) in assay [9], 128 µM (≈ 40.9 µg/mL) in assay [4] and 64 µM (≈ 20.4 µg/mL) in assay [10].

What is called MIC is the smallest concentration in the dilution series that meets the test's criterion for growth inhibition. A word on the MBC: it is the lowest tested concentration that kills the bacteria rather than only halting them. What is called IC50 is the concentration that inhibits the measured activity by half.
